We go through 39 compounds from ChEMBL document CHEMBL1122471, “1,3-Diaryltriazenes: a new class of anorectic agents” (1983).

Molecules are shown by their SMILES.

The test system of the first test is Rattus norvegicus. The test can be described thus: Percentage of body weight reduction in male Sprague-Dawley rats at 25 mg/kg; 31-45% reduction from controls.
Settings: not given
Compound `Clc1cccc(N=NNc2cccc(Cl)c2Cl)c1Cl` displayed a Body weight reduction of 31%.

Another test concerns Rattus norvegicus. Briefly: Percentage of body weight reduction in male Sprague-Dawley rats at 50 mg/kg; 31-45% reduction from controls.
Settings: not given
The test is classed as functional. Put shortly:
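Individually housed male CD Sprague-Dawley rats trained to eat their ration within 5 h were dosed orally once daily for 5 days, 10 vehicle controls and 10 treated. Body weight was taken daily before dosing.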
Compound `CN(N=Nc1ccccc1)c1ccccc1` had a Body weight reduction of 31%. On the same count and under the same terms, to `N#Cc1ccc(Cl)cc1N=NNc1cc(Cl)ccc1C#N` belongs 31%.

Compound `N#Cc1cc(C(F)(F)F)ccc1N=NNc1ccc(C(F)(F)F)cc1C#N` registered a Body weight reduction of 31%. Still for that read-out and setting: to `CCCNC(=O)N(N=Nc1cc(C(F)(F)F)ccc1C#N)c1cc(C(F)(F)F)ccc1C#N` belongs 31%; to `FC(F)(F)c1ccccc1N=NNc1ccccc1C(F)(F)F`, 31%.

In a further test the test system is Rattus norvegicus. Briefly: Percentage of body weight reduction in male Sprague-Dawley rats at 25 mg/kg. Format: functional.
Settings: not given
Summed up:
(§1)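 Individually housed male CD Sprague-Dawley rats trained to eat their ration within 5 h were dosed orally once daily for 5 days, 10 vehicle controls and 10 treated. Body weight was taken daily before dosing. Reduction from concurrent controls was scored in bands: 16-30%, 31-45%, 46-60%, ≥61%.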
Turning to `CC(C)C(=O)N(N=Nc1cc(C(F)(F)F)ccc1C#N)c1cc(C(F)(F)F)ccc1C#N`, the Body weight reduction is listed as over 61%. On the same count and under the same terms, to `CCCC(=O)N(N=Nc1cc(C(F)(F)F)ccc1C#N)c1cc(C(F)(F)F)ccc1C#N` belongs over 61%.

Another test relates to Rattus norvegicus. Briefly: Percentage of body weight reduction in male Sprague-Dawley rats at 50 mg/kg; […] reduction from controls. The test is classed as functional.
Settings: not given
Summed up:
as §1
For `N#Cc1ccc(C(F)(F)F)cc1NN=Nc1ccccc1`, the Body weight reduction turned out to be 16%. `N#Cc1ccc(C(F)(F)F)cc1NN=Nc1cc(C(F)(F)F)ccc1C(=O)O` came in with a Body weight reduction of 16%. Take `N#Cc1ccc(C(F)(F)F)cc1N=NNc1ccc(C(=O)O)cc1`: the Body weight reduction is 16%.

The next test has as its system Rattus norvegicus. The test can be described thus: Percentage of body weight reduction in male Sprague-Dawley rats at 30 mg/kg. Format: functional.
Settings: not given
Put shortly:
as §1
As to `CN(N=Nc1cc(C(F)(F)F)ccc1C#N)c1cc(C(F)(F)F)ccc1C#N`, the Body weight reduction is recorded as under 15%.

For another test, the system named is Rattus norvegicus. Briefly: Percentage of body weight reduction in male Sprague-Dawley rats at 50 mg/kg;. The test is classed as functional.
Settings: not given
Summed up:
as §1
The compound `N#Cc1ccccc1N=NNc1ccccc1C#N` displayed a Body weight reduction of under 15%.

Another test has as its system Rattus norvegicus. The test can be described thus: Percentage of body weight reduction in male Sprague-Dawley rats at 50 mg/kg. Format: functional.
Settings: not given
Put shortly: as §1
As for `COC(=O)c1ccc(C(F)(F)F)cc1N=NNc1cc(C(F)(F)F)ccc1C(=O)OC`, the Body weight reduction was under 15%. Same read-out and setting: to `Clc1cccc(Cl)c1N=NNc1c(Cl)cccc1Cl` belongs under 15%; to `Cc1ccc(C#N)c(N=NNc2cc(C)ccc2C#N)c1`, under 15%; to `CCOC(=O)NC(=O)N(N=Nc1cc(C(F)(F)F)ccc1C#N)c1cc(C(F)(F)F)ccc1C#N`, over 61%.

Regarding `N#Cc1ccc(C(F)(F)F)cc1N=NNc1cccc(C(F)(F)F)c1`, the Body weight reduction is under 15%. Same read-out and setting: then `CC(=O)N(N=Nc1cccc(C(F)(F)F)c1)c1cc(C(F)(F)F)ccc1C#N`, with under 15%; and `FC(F)(F)c1ccc(Br)c(N=NNc2cc(C(F)(F)F)ccc2Br)c1`, with under 15%. On the same count and under the same terms, then `FC(F)(F)c1ccc(N=NNc2ccc(C(F)(F)F)cc2)cc1`, with under 15%. `CC(=O)N(N=Nc1ccccc1)c1ccccc1` yielded a Body weight reduction of over 61%. In turn, `FC(F)(F)c1ccc(Cl)c(N=NNc2cc(C(F)(F)F)ccc2Cl)c1` displayed a Body weight reduction of under 15%. In the case of `CCOC(=O)N(N=Nc1cc(C(F)(F)F)ccc1C#N)c1cc(C(F)(F)F)ccc1C#N`, the Body weight reduction is reported as over 61%. On to `FC(F)(F)c1cccc(N=NNc2cccc(C(F)(F)F)c2)c1`, for which the Body weight reduction is reported as under 15%. `CC(=O)N(N=Nc1c(Cl)cccc1Cl)c1cc(C(F)(F)F)ccc1C#N` had a Body weight reduction of under 15%.

Regarding `N#Cc1ccc(C(F)(F)F)cc1N=NN(C(=O)c1ccccc1)c1cc(C(F)(F)F)ccc1C#N`, the Body weight reduction is under 15%.

`CC(=O)N(N=Nc1cc(C(F)(F)F)ccc1C#N)c1cc(C(F)(F)F)ccc1C#N` had a Body weight reduction of over 61%. On the same count and under the same terms, then `N#Cc1ccc(C(F)(F)F)cc1N=NN(C(=O)CCl)c1cc(C(F)(F)F)ccc1C#N`, with under 15%. Still for that read-out and setting: to `Clc1ccccc1N=NNc1ccccc1Cl` belongs under 15%.

Another test deals with Rattus norvegicus. The test can be described thus: Percentage of body weight reduction in male Sprague-Dawley rats at 50 mg/kg; 46-60% reduction from controls. The test is classed as functional. The note with it: dose 25 mg/kg; in the assay text read “at 25 mg/kg” for “at 50 mg/kg”. Put shortly:
as §1
The compound `CNC(=O)N(N=Nc1cc(C(F)(F)F)ccc1C#N)c1cc(C(F)(F)F)ccc1C#N` returned a Body weight reduction of 46%.

Still in this test, the particulars now being: dose 50 mg/kg.
`CC(=O)N(N=Nc1ccc(C(F)(F)F)cc1C#N)c1ccc(C(F)(F)F)cc1` yielded a Body weight reduction of 46%. On the same count and under the same terms, to `N#Cc1ccc(C(F)(F)F)cc1N=NN(C(=O)Nc1ccccc1)c1cc(C(F)(F)F)ccc1C#N` belongs 46%; to `Clc1ccc(N=NNc2ccc(Cl)cc2)cc1`, 46%; to `CCCCC(=O)N(N=Nc1cc(C(F)(F)F)ccc1C#N)c1cc(C(F)(F)F)ccc1C#N`, 46%. On the same count and under the same terms, then `N#Cc1ccc(C(F)(F)F)cc1NN=Nc1c(Cl)cccc1Cl`, with 46%. `COC(=O)CC(=O)N(N=Nc1cc(C(F)(F)F)ccc1C#N)c1cc(C(F)(F)F)ccc1C#N` yielded a Body weight reduction of 46%. `CCC(=O)N(N=Nc1cc(C(F)(F)F)ccc1C#N)c1cc(C(F)(F)F)ccc1C#N` gave a Body weight reduction of 46%. For `COc1ccccc1N=NNc1ccccc1OC`, the Body weight reduction is recorded as 46%.
